Results from ChEMBL document CHEMBL1687712, “Antiviral effects of lamivudine, emtricitabine, adefovir dipivoxil, and tenofovir disoproxil fumarate administered orally alone and in combination to woodchucks with chronic woodchuck hepatitis virus infection” (Antimicrob Agents Chemother, 2008).
Active and inactive are the calls of the source. The rule behind the calls is not given here.

What was measured:
[1] = test system: Woodchuck hepatitis virus; assay: Antiviral activity against Woodchuck hepatitis virus infected in woodchuck assessed as reduction of viral DNA replicative intermediate level per ug of total cell DNA at 15 mg/kg, po qd for 48 weeks (reference value: 995 +/- 736 pg); format: functional
Outline: (§1)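 Chronic WHV-carrier woodchucks, 5 per group, 15 mg/kg/day oral once daily for 48 weeks in liquid diet. Needle liver biopsies were snap-frozen in liquid nitrogen and stored at −70°C. Hepatic WHV DNA replicative intermediates were quantified by Southern blot (pg/μg total cell DNA) and WHV RNA by Northern blot; group means ± SD were compared with pretreatment and placebo.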

Marmota monax [2] = assay: Toxicity in Woodchuck hepatitis virus infected woodchuck assessed as increase of liver aspartate aminotransferase activity at 15 mg/kg, po qd for 48 weeks; format: organism-based; set-up: dose 15 mg/kg, route oral; details: in vivo, 8064 h
Outline: (§2)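 Woodchucks chronically infected with WHV, 5 per group, received oral drug once daily in liquid diet for 48 weeks; placebo got diet only. Serum chemistry (GGT, ALP, ALT, AST, SDH, among others) was run 2 weeks pretreatment, at week 0, every other week to week 12, then monthly to week 48. Sampling continued at 2, 4, 6, 8 and 12 weeks post-treatment.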

Marmota monax [3] = assay: Toxicity in Woodchuck hepatitis virus infected woodchuck assessed as increase of liver sorbitol dehydrogenase activity at 15 mg/kg, po qd measured on 4 to 24 weeks on 48 week study; format: organism-based; set-up: dose 15 mg/kg, route oral; details: in vivo; outline: as §2
[4] = test system: Woodchuck hepatitis virus; assay: Antiviral activity against Woodchuck hepatitis virus infected in woodchuck assessed as reduction of viral RNA level per ug of total cell DNA at 15 mg/kg, po qd for 48 weeks (reference value: 34 +/- 20 pg); format: functional; outline: as §1
[5] = test system: Woodchuck hepatitis virus; assay: Antiviral activity against Woodchuck hepatitis virus infected in woodchuck assessed as reduction of viral antigen level in serum at 15 mg/kg, po qd measured on 36th week on 48 weeks study (reference value: 3.8 +/- 1.3 log10 ng/ml); format: functional
Marmota monax [6] = assay: Toxicity in Woodchuck hepatitis virus infected woodchuck assessed as change in body weight at 15 mg/kg, po qd for 48 weeks measured up to 60 weeks; format: organism-based; set-up: dose 15 mg/kg, route oral; details: in vivo
Outline: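 Chronic WHV-carrier woodchucks, 5 per group, were dosed orally once daily in liquid diet for 48 weeks, with a placebo diet-only group. Body weights were monitored. Complete blood counts were taken 2 weeks pretreatment, at weeks 12, 36 and 48 of treatment, and 12 weeks after withdrawal. Values were compared with placebo controls.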

Marmota monax [7] = assay: Toxicity in Woodchuck hepatitis virus infected woodchuck assessed as increase of liver sorbitol dehydrogenase activity at 15 mg/kg, po qd measured on 28 to 48 weeks on 48 week study; format: organism-based; set-up: dose 15 mg/kg, route oral; details: in vivo; outline: as §2
[8] = test system: Woodchuck hepatitis virus; assay: Antiviral activity against Woodchuck hepatitis virus infected in woodchuck assessed as reduction of viral RNA level per ug of total cell DNA at 15 mg/kg, po qd for 48 weeks measured on 60th week (reference value: 27 pg); format: functional; outline: as §1
Marmota monax [9] = assay: Toxicity in Woodchuck hepatitis virus infected woodchuck assessed as increase of liver alkaline phosphatase activity at 15 mg/kg, po qd for 48 weeks; format: organism-based; set-up: dose 15 mg/kg, route oral; details: in vivo, 8064 h; outline: as §2
[10] = test system: Woodchuck hepatitis virus; assay: Antiviral activity against Woodchuck hepatitis virus infected in woodchuck assessed as absent of lesion in portal hepatitis at 15 mg/kg, po qd for 48 weeks; format: functional, organism-based; set-up: dose 15 mg/kg
Outline: (§3)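 Adult chronic WHV-carrier woodchucks (neonatally inoculated), 5 per group, given drug once daily by dose syringe in semisynthetic liquid diet, for 48 weeks; placebo got diet alone. Ultrasound-guided needle liver biopsies under ketamine/xylazine anesthesia at pretreatment, weeks 12, 36, 48 and 12 weeks post-withdrawal. Biopsies were formalin-fixed, paraffin-embedded and H&E stained. Portal and lobular hepatitis were graded 0 (absent) to 4 (most severe).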

[11] = test system: Woodchuck hepatitis virus; assay: Antiviral activity against Woodchuck hepatitis virus infected in woodchuck assessed as reduction of viral RNA level per ug of total cell DNA at 15 mg/kg, po qd measured on 36th week on 48 weeks study (reference value: 33 +/- 21 pg); format: functional; outline: as §1
Marmota monax [12] = assay: Toxicity in Woodchuck hepatitis virus infected woodchuck assessed as increase of liver alanine aminotransferase activity at 15 mg/kg, po qd measured on 4 to 24 weeks on 48 week study; format: organism-based; set-up: dose 15 mg/kg, route oral; details: in vivo; outline: as §2
[13] = test system: Woodchuck hepatitis virus; assay: Antiviral activity against Woodchuck hepatitis virus infected in woodchuck assessed as frequency of hepatocytes expressing viral antigen at 15 mg/kg, po qd for 48 weeks; format: functional, Hepatocyte
Outline: (§4)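 Chronic WHV-carrier woodchucks, 5 per group, given 15 mg/kg/day orally once daily for 48 weeks in liquid diet; placebo is diet alone. Liver biopsies at pretreatment, weeks 12, 36, 48 and 12 weeks after withdrawal. Cytoplasmic WHsAg staining scored 0–4: 1 ≤1%, 2 ≤2%, 3 ≤5%, 4 ≥10% of hepatocytes.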

[14] = test system: Woodchuck hepatitis virus; assay: Antiviral activity against Woodchuck hepatitis virus infected in woodchuck assessed as absent of lesion in lobular hepatitis at 15 mg/kg, po qd measured on 36th week on 48 weeks study; format: functional, organism-based; set-up: dose 15 mg/kg
Outline: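 Chronic WHV-carrier adult woodchucks (inoculated at 3 days of age), 5 per group, dosed orally once daily for 48 weeks by dose syringe, drug in saline suspended in semisynthetic liquid diet; placebo is diet alone. Ultrasound-guided needle liver biopsies under ketamine/xylazine, formalin-fixed, H&E stained; portal and lobular hepatitis graded 0 (absent) to 4 (most severe).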

[15] = test system: Woodchuck hepatitis virus; assay: Antiviral activity against Woodchuck hepatitis virus infected in woodchuck assessed as absent of lesion in portal hepatitis at 15 mg/kg, po qd measured on 12th week on 48 weeks study; format: functional, organism-based; set-up: dose 15 mg/kg; outline: as §3
[16] = test system: Woodchuck hepatitis virus; assay: Antiviral activity against Woodchuck hepatitis virus infected in woodchuck assessed as reduction of viral antigen level in serum at 15 mg/kg, po qd for 48 weeks measured on 60th week (reference value: 3.3 +/- 1.6 log10 ng/ml); format: functional
[17] = test system: Woodchuck hepatitis virus; assay: Antiviral activity against Woodchuck hepatitis virus infected in woodchuck assessed as reduction of viral antigen positive hepatocytes at 15 mg/kg, po qd for 48 weeks study (reference value: 35 +/- 27 %); format: functional, Hepatocyte; set-up: scale not given: the % may be the effect or the level left
Outline: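 Chronic WHV-carrier woodchucks, 5 per group, 15 mg/kg/day oral once daily for 48 weeks in liquid diet. Liver biopsies were taken at pretreatment, weeks 12, 36, 48 and week 60. Percentage of hepatocytes positive for WHcAg was given as group mean ± SD and compared with pretreatment and placebo.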

[18] = test system: Woodchuck hepatitis virus; assay: Antiviral activity against Woodchuck hepatitis virus infected in woodchuck assessed as reduction of viral DNA replicative intermediate level per ug of total cell DNA at 15 mg/kg, po qd measured on 36th week on 48 weeks study (reference value: 1132 +/- 738 pg); format: functional; outline: as §1
[19] = test system: Woodchuck hepatitis virus; assay: Antiviral activity against Woodchuck hepatitis virus infected in woodchuck assessed as reduction of viral DNA replicative intermediate level per ug of total cell DNA at 15 mg/kg, po qd measured on 12th week on 48 weeks study (reference value: 1495 +/- 890 pg); format: functional; outline: as §1
Marmota monax [20] = assay: Toxicity in Woodchuck hepatitis virus infected woodchuck assessed as increase of liver alanine aminotransferase activity at 15 mg/kg, po qd for 48 weeks; format: organism-based; set-up: dose 15 mg/kg, route oral; details: in vivo, 8064 h; outline: as §2
[21] = test system: Woodchuck hepatitis virus; assay: Antiviral activity against Woodchuck hepatitis virus infected in woodchuck assessed as frequency of hepatocytes expressing viral antigen at 15 mg/kg, po qd measured on 12th week on 48 weeks study; format: functional, Hepatocyte; outline: as §4
[22] = test system: Woodchuck hepatitis virus; assay: Antiviral activity against Woodchuck hepatitis virus infected in woodchuck assessed as reduction of viral RNA level per ug of total cell DNA at 15 mg/kg, po qd measured on 12th week on 48 weeks study (reference value: 46 +/- 25 pg); format: functional; outline: as §1

Question: For `CC(C)(C)C(=O)OCOP(=O)(COCCn1cnc2c(N)ncnc21)OCOC(=O)C(C)(C)C` [ADEFOVIR DIPIVOXIL], which Activity [1] is on record?
Answer: The Activity was 151 pg.

Question: What about the Activity (Marmota monax [2]) of the same compound?
Answer: Its Activity is “Toxic”.

Question: What about the Activity (Marmota monax [3]) of the same compound?
Answer: The Activity was “Toxic”.

Question: What about the Activity [4] of the same compound?
Answer: The Activity was 24 pg.

Question: What about the Activity [5] of the same compound?
Answer: The Activity was 4.8 log10ng/ml.

Question: And the Activity (Marmota monax [6])?
Answer: Its Activity is “Non-toxic”.

Question: What about the Activity (Marmota monax [7]) of the same compound?
Answer: Its Activity is “Toxic”.

Question: And the Activity [8]?
Answer: Its Activity is 46 pg.

Question: And the Activity (Marmota monax [9])?
Answer: Its Activity is “Toxic”.

Question: And the Activity [10]?
Answer: The Activity was “Active”.

Question: What about the Activity [11] of the same compound?
Answer: Its Activity is 34 pg.

Question: What about the Activity (Marmota monax [12]) of the same compound?
Answer: Its Activity is “Toxic”.

Question: And the Activity [13]?
Answer: Its Activity is 2%.

Question: And the Activity [14]?
Answer: The Activity was “Active”.

Question: And the Activity [15]?
Answer: The Activity was “Active”.

Question: What about the Activity [16] of the same compound?
Answer: Its Activity is 5 log10ng/ml.

Question: What about the Activity [17] of the same compound?
Answer: Its Activity is 13%.

Question: And the Activity [18]?
Answer: The Activity was 324 pg.

Question: And the Activity [19]?
Answer: The Activity was 330 pg.

Question: And the Activity (Marmota monax [20])?
Answer: Its Activity is “Toxic”.

Question: And the Activity [21]?
Answer: Its Activity is 1%.

Question: What about the Activity [22] of the same compound?
Answer: The Activity was 33 pg.

Question: For `CC(C)OC(=O)OCOP(=O)(CO[C@H](C)Cn1cnc2c(N)ncnc21)OCOC(=O)OC(C)C.O=C(O)/C=C/C(=O)O` [TENOFOVIR DISOPROXIL FUMARATE], which Activity [1] is on record?
Answer: Its Activity is 704 pg.

Question: And the Activity (Marmota monax [2])?
Answer: The Activity was “Toxic”.

Question: And the Activity (Marmota monax [3])?
Answer: The Activity was “Toxic”.

Question: What about the Activity [4] of the same compound?
Answer: Its Activity is 31 pg.

Question: And the Activity [5]?
Answer: Its Activity is 2.9 log10ng/ml.

Question: What about the Activity (Marmota monax [6]) of the same compound?
Answer: Its Activity is “Non-toxic”.

Question: And the Activity (Marmota monax [7])?
Answer: The Activity was “Toxic”.

Question: What about the Activity [8] of the same compound?
Answer: Its Activity is 34 pg.

Question: What about the Activity (Marmota monax [9]) of the same compound?
Answer: Its Activity is “Toxic”.

Question: And the Activity [10]?
Answer: The Activity was “Active”.

Question: What about the Activity [11] of the same compound?
Answer: Its Activity is 25 pg.

Question: And the Activity (Marmota monax [12])?
Answer: Its Activity is “Toxic”.

Question: What about the Activity [13] of the same compound?
Answer: Its Activity is 1%.

Question: What about the Activity [14] of the same compound?
Answer: Its Activity is “Active”.

Question: And the Activity [15]?
Answer: The Activity was “Active”.

Question: And the Activity [16]?
Answer: The Activity was 4 log10ng/ml.

Question: And the Activity [17]?
Answer: The Activity was 26%.

Question: And the Activity [18]?
Answer: The Activity was 443 pg.

Question: And the Activity [19]?
Answer: The Activity was 870 pg.

Question: And the Activity (Marmota monax [20])?
Answer: The Activity was “Toxic”.

Question: And the Activity [21]?
Answer: The Activity was 0%.

Question: What about the Activity [22] of the same compound?
Answer: Its Activity is 30 pg.
